For test [1], the system named is HCT-8. Briefly: Cytotoxicity against human HCT8 cells after 3 days by SRB assay. Conditions: HCT-8, 72 h, read-out: ED50 (the source's name). The test is classed as functional. The procedure, abridged:
(§1)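 Tumour lines kept in RPMI-1640 with 25 mM HEPES, 0.25% sodium bicarbonate, 10% FBS and 100 µg/mL kanamycin. Freshly trypsinized cells were seeded at 1500-7500 per well with compound from DMSO-diluted stock. After 3 days, attached cells were fixed with cold 50% TCA, stained with 0.4% SRB, and the bound dye was solubilized and read at 562 nm. ED50 is the concentration giving 50% growth reduction.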

Test [2] relates to 1A9. In words: Cytotoxicity against human 1A9 cells after 3 days by SRB assay. The note with it: 1A9, 72 h, read-out: ED50 (the source's name). The test is classed as functional. The gist of the method:
as §1
On the technique in general: The SRB assay estimates cell density from bound dye.

In test [3] the test system is KB. Briefly: Cytotoxicity against human KB cells after 3 days by SRB assay. The test is classed as functional. The note with it: 72 h, read-out: ED50 (the source's name). The gist of the method: as §1
Test [4] has as its system A549. In words: Cytotoxicity against human A549 cells after 3 days by SRB assay. The test is classed as functional. The note with it: A549, 72 h, read-out: ED50 (the source's name). The procedure, abridged: as §1
Test [5] concerns 1A9. Briefly: Cytotoxicity against human 1A9 cells after 6 days by SRB assay. The test is classed as functional. Conditions: 1A9, 144 h, read-out: ED50 (the source's name). The gist of the method: (§2)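 Cells were grown in RPMI-1640 supplemented with 25 mM HEPES, 0.25% sodium bicarbonate, 10% FBS and 100 µg/mL kanamycin. Freshly trypsinized cells were plated at 1500-7500 per well with compound from DMSO-diluted stock over a 6-day assay period. Cells were fixed with cold 50% TCA and stained with 0.4% SRB, and the solubilized dye was read at 562 nm. ED50 is the concentration reducing growth by 50%.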

In test [6] the test system is 1A9/ptx-10. Briefly: Cytotoxicity against human 1A9/PTX10 cells after 3 days by SRB assay. Conditions: 1A9/ptx-10, 72 h, read-out: ED50 (the source's name). The class given is functional. The gist of the method:
as §1

A short description of test [7]: Cytotoxicity against human KBVIN cells after 3 days by SRB assay. The class given is functional. Conditions: 72 h, read-out: ED50 (the source's name). The gist of the method: (§3)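 Freshly trypsinized cells from T-25 stock cultures were seeded at 1500-7500 cells/well with compound added from DMSO-diluted stock. The medium was RPMI-1640 with 25 mM HEPES, 0.25% sodium bicarbonate, 10% FBS and 100 µg/mL kanamycin. After 3 days, attached cells were fixed with cold 50% TCA, stained with 0.4% SRB, and the bound dye solubilized and read at 562 nm. ED50 is the concentration giving 50% growth reduction.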

For test [8], the system named is 1A9/ptx-10. Briefly: Cytotoxicity against human 1A9/PTX10 cells after 6 days by SRB assay. The test is classed as functional. Conditions: 1A9/ptx-10, 144 h, read-out: ED50 (the source's name). The procedure, abridged: as §2
Test [9] relates to MCF7. In words: Cytotoxicity against human MCF7 cells after 3 days by SRB assay. The class given is functional. The note with it: MCF7, 72 h, read-out: ED50 (the source's name). The procedure, abridged: as §1
Test [10] is described as follows: Cytotoxicity against human U87MG cells after 3 days by SRB assay. The test is classed as functional, U-87MG ATCC. The note with it: U-87 MG, 72 h, read-out: ED50 (the source's name). The gist of the method: as §3
Test [11] has as its system PC-3. In words: Cytotoxicity against human PC3 cells after 3 days by SRB assay. The class given is functional. Conditions: PC-3, 72 h, read-out: ED50 (the source's name). The gist of the method: as §1
Test [12] has as its system HCT-8. In words: Cytotoxicity against human HCT8 cells at 20 ug/ml after 3 days by SRB assay. The test is classed as functional, cell-based.
The test system of test [13] is U-87MG ATCC. In words: Cytotoxicity against human U87MG cells at 20 ug/ml after 3 days by SRB assay. The class given is functional, cell-based.
The subject of test [14] is KBVIN. In words: Cytotoxicity against human KBVIN cells at 20 ug/ml after 3 days by SRB assay. The test is classed as functional, cell-based.
Test [15] concerns 1A9. In words: Cytotoxicity against human 1A9 cells at 20 ug/ml after 6 days by SRB assay. The class given is functional, cell-based.

Converted amounts (≈) assume the structure as drawn. The source made the active and inactive calls. No cut-off for these calls is given here.

For `CC(=O)O[C@H]1C(=O)[C@@]2(C)[C@H]([C@H](OC(=O)c3ccccc3)[C@]3(O)C[C@H](OC(=O)[C@H](O)[C@@H](NC(=O)c4ccccc4)c4ccccc4)C(C)=C1C3(C)C)[C@]1(OC(C)=O)CO[C@@H]1C[C@@H]2O` [PACLITAXEL], the EC50 was found to be 0.011 µg/mL (≈ 0.0129 µM) in test [1]; 0.002 µg/mL (≈ 0.00234 µM) in test [2]; 0.001 µg/mL (≈ 0.00117 µM) in [3]; 0.005 µg/mL (≈ 0.00586 µM) in test [4]; 0.041 µg/mL (≈ 0.048 µM) in [5].

As for `CC[C@H](CC[C@@H](C)[C@H]1CC[C@H]2[C@@H]3CC=C4C[C@@H](O)CC[C@]4(C)[C@H]3CC[C@]12C)C(C)C` [BETA-SITOSTEROL], the EC50 is greater than 20 µg/mL in [1]; 16.8 µg/mL (≈ 40.5 µM) in [2]; greater than 20 µg/mL in test [3]; 20 µg/mL (≈ 48.2 µM) in test [6]; greater than 20 µg/mL in [4]; greater than 20 µg/mL in test [7]. For the same compound, the EC50 in [8] was 9.5 µg/mL (≈ 22.9 µM); in test [9], greater than 20 µg/mL; in [5] it was 10.6 µg/mL (≈ 25.6 µM); in test [10], greater than 20 µg/mL; in test [11], greater than 20 µg/mL.

As to `CC(=O)O[C@H]1CC[C@](C)(O)[C@]23OC(C)(C)[C@H]([C@H](O)[C@H](OC(=O)c4ccccc4)[C@]12C)[C@H]3O` [REISSANTIN D], the EC50 in [2] is greater than 20 µg/mL; in test [3] it was greater than 20 µg/mL; in [6], greater than 20 µg/mL; in test [4], greater than 20 µg/mL; in [8], greater than 20 µg/mL; in [9], 16.2 µg/mL (≈ 36.1 µM). Further, the EC50 in test [5] and in test [11] was greater than 20 µg/mL in each case. The outcome in test [12], in test [13] and in test [14] was inactive.

As to `CC(=O)O[C@H]1[C@@H]2[C@@H](OC(=O)c3ccc(=O)n(C)c3)[C@@]3(OC2(C)C)[C@@](C)([C@@H](OC(C)=O)CC[C@]3(C)O)[C@H]1OC(=O)c1ccccc1` [REISSANTIN A], the EC50 in [1], in test [2], in test [3], in [6], in test [4] and in [8] was greater than 20 µg/mL in each case. The EC50 in [9], in [5] and in test [11] was greater than 20 µg/mL in each case. Moreover, the outcome in test [13] and in [14] was inactive.

`CC(=O)O[C@H]1[C@@H]2[C@@H](OC(=O)c3ccc(=O)n(C)c3)[C@@]3(OC2(C)C)[C@](C)([C@H]1OC(=O)c1ccccc1)[C@@H](OC(C)=O)[C@@H](OC(=O)c1ccccc1)C[C@]3(C)O` [REISSANTIN B]: the EC50 was greater than 20 µg/mL in [1]; 17.1 µg/mL (≈ 22.9 µM) in test [2]; 11.7 µg/mL (≈ 15.7 µM) in test [3]; greater than 20 µg/mL in test [6]; 15.3 µg/mL (≈ 20.5 µM) in test [4]; 17.1 µg/mL (≈ 22.9 µM) in test [7]. In addition, the EC50 in [8] was 15.3 µg/mL (≈ 20.5 µM); in [9] it was greater than 20 µg/mL; in test [5] it was 13.7 µg/mL (≈ 18.4 µM); in [10] it was greater than 20 µg/mL; in [11], greater than 20 µg/mL.

Regarding `CC(=O)O[C@H]1[C@@H]2[C@@H](O)[C@@]3(OC2(C)C)[C@@](C)([C@@H](OC(C)=O)CC[C@]3(C)O)[C@H]1OC(=O)c1ccccc1` [REISSANTIN E], the EC50 in [1] was greater than 20 µg/mL; in test [2], greater than 20 µg/mL; in [3] it was 14.4 µg/mL (≈ 29.4 µM); in [6] it was greater than 20 µg/mL; in test [4], greater than 20 µg/mL; in test [7], 16.5 µg/mL (≈ 33.6 µM). For the same compound, the EC50 in [8], in [9] and in test [11] was greater than 20 µg/mL throughout. Moreover, the result in [13] and in test [15] was inactive.

With `CC1(C)CC[C@]2(C)CC[C@]3(C)C(=CC[C@@H]4[C@@]5(C)CC[C@H](O)C(C)(C)C5C(=O)C[C@]43C)[C@H]2C1` (some centres undefined), the EC50 in [1] worked out at 13.7 µg/mL (≈ 31.1 µM); in test [2], 11.4 µg/mL (≈ 25.9 µM); in [3] it was 13 µg/mL (≈ 29.5 µM); in test [6] it was 11 µg/mL (≈ 25 µM); in [4] it was 13.3 µg/mL (≈ 30.2 µM); in test [7] it was 14.7 µg/mL (≈ 33.4 µM). Also, the EC50 in test [8] is 11.2 µg/mL (≈ 25.4 µM); in [9], 14.6 µg/mL (≈ 33.1 µM); in test [5], 11.3 µg/mL (≈ 25.6 µM); in test [10], 6.7 µg/mL (≈ 15.2 µM); in [11], 15.1 µg/mL (≈ 34.3 µM).

Turning to `COC(=O)[C@]1(C)CC[C@]2(C)CC[C@]3(C)C4=CC(=O)c5c(cc(O)c(O)c5C)[C@]4(C)CC[C@@]3(C)[C@@H]2C1`, the EC50 was 14.1 µg/mL (≈ 29.3 µM) in test [1]; 11.7 µg/mL (≈ 24.3 µM) in test [2]; 14.5 µg/mL (≈ 30.2 µM) in test [3]; 12.4 µg/mL (≈ 25.8 µM) in test [6]; 16.4 µg/mL (≈ 34.1 µM) in [4]; 16.6 µg/mL (≈ 34.5 µM) in test [7]. In addition, the EC50 in test [8] was 7.1 µg/mL (≈ 14.8 µM); in test [9] it was 12.8 µg/mL (≈ 26.6 µM); in test [5], 10.7 µg/mL (≈ 22.3 µM); in test [10], greater than 20 µg/mL; in [11], greater than 20 µg/mL.

Regarding `CC1=C(O)C(=O)C=C2C1=CC=C1[C@@]2(C)CC[C@@]2(C)[C@@H]3C[C@](C)(C(=O)O)CC[C@]3(C)CC[C@]12C` [CELASTROL], the EC50 stood at 0.23 µg/mL (≈ 0.51 µM) in test [1]; 0.091 µg/mL (≈ 0.202 µM) in [2]; 0.2 µg/mL (≈ 0.444 µM) in [3]; 0.1 µg/mL (≈ 0.222 µM) in test [6]; 0.25 µg/mL (≈ 0.555 µM) in [4]; 0.34 µg/mL (≈ 0.755 µM) in [7]. Besides, the EC50 in [8] worked out at 0.11 µg/mL (≈ 0.244 µM); in [9] it was 0.21 µg/mL (≈ 0.466 µM); in [5], 0.11 µg/mL (≈ 0.244 µM); in [10], 0.22 µg/mL (≈ 0.488 µM); in test [11], 0.27 µg/mL (≈ 0.599 µM).

On to `COC(=O)[C@]1(C)CC[C@]2(C)CC[C@]3(C)C4=CC=C5C(=CC(=O)C(O)=C5C)[C@]4(C)CC[C@@]3(C)[C@@H]2C1` [PRISTIMERIN], for which the EC50 in [1] came out at 0.15 µg/mL (≈ 0.323 µM); in test [2] it was 0.1 µg/mL (≈ 0.215 µM); in [3], 0.1 µg/mL (≈ 0.215 µM); in test [6], 0.11 µg/mL (≈ 0.237 µM); in test [4], 0.31 µg/mL (≈ 0.667 µM); in test [7] it was 0.29 µg/mL (≈ 0.624 µM). Moreover, the EC50 in test [8] was 0.076 µg/mL (≈ 0.164 µM); in test [9], 0.14 µg/mL (≈ 0.301 µM); in test [5] it was 0.11 µg/mL (≈ 0.237 µM); in test [10] it was 0.17 µg/mL (≈ 0.366 µM); in [11] it was 0.23 µg/mL (≈ 0.495 µM).
